Laboratory results from PubChem BioAssay AID602271 (Johns Hopkins Ion Channel Center, 2012).
pIC50: −log10 of the molar value. Calls of active or inactive are those of the source.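 The calls were made as follows: active = changes KCNQ2 potassium channel current, up or down, at some tested dose, giving a fitted dose response; inactive = no effect at any dose or no dose response.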

target: Potassium voltage-gated channel subfamily KQT member 2 (Rattus norvegicus) (UniProt O88943); experiment: blockers of KCNQ2 potassium current – automated electrophysiology, CHO cells, orthogonal assay, SAR follow-up (AID 602271); details: automated patch clamp current
Sequence (O88943 whole entry, looked up): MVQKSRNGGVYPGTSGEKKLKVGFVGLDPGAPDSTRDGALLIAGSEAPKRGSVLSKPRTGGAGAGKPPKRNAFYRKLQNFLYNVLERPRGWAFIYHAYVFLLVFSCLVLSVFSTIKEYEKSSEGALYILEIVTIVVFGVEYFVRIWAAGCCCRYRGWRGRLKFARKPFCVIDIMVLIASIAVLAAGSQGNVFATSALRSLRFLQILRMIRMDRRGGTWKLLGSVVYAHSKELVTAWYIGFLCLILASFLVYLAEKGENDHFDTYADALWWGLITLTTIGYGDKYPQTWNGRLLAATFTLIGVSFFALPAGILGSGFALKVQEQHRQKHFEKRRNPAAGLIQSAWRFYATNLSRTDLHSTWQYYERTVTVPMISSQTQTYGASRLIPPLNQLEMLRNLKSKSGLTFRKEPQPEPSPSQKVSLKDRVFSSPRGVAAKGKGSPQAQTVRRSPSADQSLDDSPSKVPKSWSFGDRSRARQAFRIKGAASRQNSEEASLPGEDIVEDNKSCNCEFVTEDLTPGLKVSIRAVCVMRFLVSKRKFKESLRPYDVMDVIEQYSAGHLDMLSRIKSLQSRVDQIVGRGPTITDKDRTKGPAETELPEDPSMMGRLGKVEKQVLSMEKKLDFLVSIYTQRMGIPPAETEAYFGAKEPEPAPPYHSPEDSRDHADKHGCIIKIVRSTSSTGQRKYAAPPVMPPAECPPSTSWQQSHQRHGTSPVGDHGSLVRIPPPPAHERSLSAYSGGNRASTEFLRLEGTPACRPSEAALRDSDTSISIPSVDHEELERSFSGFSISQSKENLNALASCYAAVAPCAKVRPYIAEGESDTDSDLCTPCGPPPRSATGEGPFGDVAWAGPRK
Procedure, shortened: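 System: KCNQ2-expressing CHO cells in automated perforated patch clamp / Medium: external saline pH 7.4, 4 mM KCl, K-gluconate/KCl internal pH 7.25 / Probe or stimulus: depolarization from -90 mV to +40 mV, 2,000 ms / Signal: automated patch clamp, amphotericin B perforation, steady-state current at +40 mV / Evaluation: current change % relative to pre-compound current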

Row | Structure (SMILES) | pIC50
1 | COc1ccc(NC(=O)Cc2cccc(Cl)c2)c(OC)c1 | 5.91
2 | O=C(Cc1cccc(Cl)c1)Nc1ccccc1-n1cccc1 | 4.91
3 | O=C(Cc1cccc(Cl)c1)Nc1cccc(N2CCCC2)c1 | 5.99
4 | O=C(Cc1cccc(Cl)c1)Nc1ccc(Cl)cc1Cl | 5.82
5 | O=C(Cc1cccc(Cl)c1)Nc1ccccc1N1CCCCC1 | 5.15
6 | CN(C)c1ccccc1NC(=O)Cc1cccc(Cl)c1 | 4.56
7 | O=C(Cc1cccc(Cl)c1)Nc1ccc(N2CCCC2)cc1 | 5.06

same assay, conditions: automated patch clamp current, at 30 µM (top of the series)

Row | Structure (SMILES) | current change %, negative = inhibition
8 | O=C(Cc1cccc(Cl)c1)Nc1ccccc1N1CCCCCCC1 | inactive
9 | CCC(C(=O)N(C)c1ccccc1N1CCCC1)c1ccccc1 (configuration not stated) | inactive
10 | O=C(Cc1cccc(Cl)c1)Nc1cccc(F)c1F | inactive
11 | O=C(Cc1cccc(Cl)c1)Nc1ccccc1N1CCOCC1 | inactive
12 | O=C(Cc1cccc(Cl)c1)Nc1ccc(F)cc1F | inactive
13 | CN(Cc1ccccc1)c1ccccc1NC(=O)Cc1cccc(Cl)c1 | inactive
14 | O=C(Cc1cccc(Cl)c1)Nc1cccc2c1OCO2 | inactive
15 | O=C(Cc1cccc(Cl)c1)Nc1ccccc1F | inactive
16 | CCN(C)c1ccccc1NC(=O)Cc1cccc(Cl)c1 | inactive
17 | CN(C(=O)Cc1ccccc1)c1ccccc1N1CCCC1 | inactive
